Bioassay records: PubChem BioAssay, The Scripps Research Institute Molecular Screening Center
This is a sample that favours compounds with a hit; in the whole collection about 1.8% have one here.
PERK inh – human PERK inhibition, primary cell-based screen. Q9NZJ5. CHO PERK-DD fusion, SEAP luminescence translation reporter. inhibition, % at 5.6 µM. 220,000 compounds, 0.17% hits. AID 1416;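 active means inhibition above the mean inhibition of all tested compounds plus 3 SD, set separately per screening campaign, cut at about 2.9% in these data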;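 further: PERK kinase domain activated by AP20187 dimerizer at 100 nM; 0% = DMSO with dimerizer and 100% = rapamycin at 8.4 µM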
STAT3 blocker – STAT3 signaling inhibition; U3A cells, IL-6 STAT3-luciferase reporter, luminescence; host cell line lacks STAT1; inhibition, % at 5.5 µM; 190,000 compounds, 0.89% hits;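 active means inhibition above the mean inhibition across all screened compounds plus 3 SD, cut at about 44% in these data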;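 further: 0% = DMSO only wells and 100% = 100 µM nifuroxazide control wells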
STAT1 inh – inhibitors of IFN-gamma induced STAT1 signaling; 200,000 compounds, 0.35% hits; AID 920; NIH 3T3 STAT1-luciferase reporter, luminescence; inhibition, % at 5.5 µM;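 active means inhibition above a set limit, the mean inhibition across all tested compounds plus 3 SD, cut at about 34% in these data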;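 further: 0% = IFN-gamma with DMSO and 100% = IFN-gamma with 300 µM nifuroxazide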
STAT3 act – activators of IL-6 induced STAT3 signaling | 190,000 compounds, 0.91% hits | AID 871 | U3A cells, IL-6 STAT3-luciferase reporter, luminescence; 100% = signal with IL-6 EC80 alone | activation (% of control), % at 5.6 µM;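 active means activation above the screen-wide mean of compound activation plus 3 SD, cut at about 130% in these data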;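 further: 0% = background luminescence of wells with medium and substrate only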
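Test system: human U3A cells carrying STAT3-luciferase construct; control set: IL-6-only wells as 100% reference; timing: compound pre-incubation 1 h before IL-6, then 6 h stimulation at 37 °C; also added: IL-6 stimulus at 33 ng/mL final; evaluation: % activation versus median of IL-6-stimulated wells; detection: reporter luminescence signal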
Active calls of the source: *; / = not tested or not shown.

SMILES	PERK inh	STAT3 blocker	STAT1 inh	STAT3 act
Cc1cc(C)nc(N/N=C/c2c[nH]c3ccccc23)n1	2	-11	8	115
COc1ccc(-n2c(C)cc(C3=NNC(=NC4CC4)SC3)c2C)cc1	1	28	62*	80
Cc1ncc(CN2CCC(CO)(Cc3ccccc3)CC2)s1	-1	10	-4	96
COc1ccccc1C(=O)NC(=Nc1nc2ccccc2o1)NC(=O)c1ccccc1OC	-1	-41	-1	136*
CCOC(=O)CCCCC(=O)c1[nH]c(=O)[nH]c1CSc1nnc2c3cc(Br)ccc3n(C)c2n1	0	-36	-7	134*
COCc1cc(C)nc2sc(C(=O)Nc3nccs3)c(N)c12	0	-1	-35	105
COc1ccc(-c2cc(C(=O)O)c3ccccc3n2)c(OC)c1	0	1	2	102
CCn1cc(CN2CCc3c([nH]c4ccccc34)C2c2cccc(OC)c2)c(C)n1 (stereo not given)	0	-30	-5	133*
COc1cccc(-c2nc(-c3ccccn3)no2)c1	0	95*	60*	19
Cc1cc(C)c2c(N)c(C(=O)Nc3nccs3)sc2n1	-1	58*	48*	54
CCCn1c2c(c(O)c(C(=O)Nc3ccccc3)c1=O)CCCC2	0	-28	-2	133*
CN1C=C(C(F)(F)F)C=C/C1=C(\C#N)c1nnc2n1CCCCC2	3.1*	-2	-4	107
CCOC(=O)C1=C(CN2CCN(CCC#N)CC2)NC(=O)NC1c1ccc2c(c1)OCO2 (stereo not given)	2	12	11	99
O=C(NCCc1c[nH]c2ccccc12)c1cnc2sccn2c1=O	2	-31	-30	135*
CCNC(=S)NNC(=O)c1cc(C)on1	0	7	2	98
Cc1nn(-c2ccccc2)c(Cl)c1/C=N/Nc1ccc(Cl)c(C(=O)O)c1	1	44*	42*	63
CCC(C)Sc1cc(C(F)(F)F)c(C(=O)Nc2ccc(Cl)cc2)cn1 (stereo not given)	0	/	/	/
CN(C)c1ncnc2c1ncn2C1OC(CO)C(O)C1O (stereo not given)	0	44*	62*	67
Cc1c(CN2CCc3c([nH]c4ccccc34)C2C2CCCCC2)cnn1C (stereo not given)	1	-25	6	126
O=C1OCC(CO)(CO)N=C1NNc1ccc(Cl)c(Cl)c1	1	2	4	105
Cc1nn(-c2ccccc2)c(C)c1-c1cc(C(=O)N/N=C/c2ccc(O)cc2)[nH]n1	1	/	/	/
Cc1cccc(C)c1NC(=O)CCCN1CC(C)OC(C)C1 (stereo not given)	3.2*	-1	-1	102
Cc1occc1-c1nc(-c2ccncc2)no1	0	26	-6	80
Brc1cccc(-c2n[nH]c(-c3ccccc3)n2)c1	0	-55	-42	152*
CN=c1scc(-c2cccs2)n1/N=C/c1ccccc1O	1	107*	47*	9
SMILES	PERK inh	STAT3 blocker	STAT1 inh	STAT3 act
CCOC(=O)c1sc(=NC(=O)c2ccc(C)cc2)n(C)c1C	0	-46	-42	145*
COCCNC(=O)C12CC3CC(CC(Cl)(C3)C1)C2	0	/	/	/
COC(=O)c1ccc(-c2nc(-c3cccs3)no2)cc1	1	91*	52*	30
CC(=O)NC(=S)Nc1ccc2oc(=O)ccc2c1	0	/	/	/
CCCCOCCCNc1ncnc2c1[nH]c1ccccc12	-3	56*	41*	55
COc1ccccc1NC(=O)c1cc(C(=O)Nc2ccccc2OC)cc(N2C(=O)CCC2=O)c1	1	-2	-3	99
CC1=C(C(=O)OCC2CCCO2)C(c2coc3ccc(Cl)cc3c2=O)C2=C(CCCC2=O)N1 (stereo not given)	1	-27	8	134*
Cc1cn2nc(N)c3ccccc3c2n1	0	6	0	101
COc1ccc(C2NCCc3sccc32)cc1 (stereo not given)	0	0	-9	104
COCCn1c(C)cc(C2=NNC(=NC3CC3)SC2)c1C	0	103*	97*	10
CC(C)NC(=O)CSc1nc(N)c(-c2ccccc2)c(=O)[nH]1	0	4	-4	100
O=C(O)Cn1nc(-c2ccc(F)cc2)oc1=O	0	-1	-1	104
Oc1ccccc1N=Cc1sc2ccccc2c1Cl	1	-48	11	135*
CCc1ccc(NSc2ccccc2[N+](=O)[O-])cc1	3.2*	25	12	85
c1ccc2c(NCCCN3CCOCC3)c3ccccc3nc2c1	0	-127	-88	215*
c1ccc(-c2noc(-c3ccc4ccccc4c3)n2)nc1	1	113*	88*	9
O=C(CSc1ccsc1[N+](=O)[O-])NCc1ccccc1	0	-39	-13	135*
O=C(O)Cn1ccnc1	2.9*	-2	3	102
O=C1CN(CC(=O)Nc2cccc(Cl)c2Cl)c2ccccc2N1	0	-58	6	149*
CN=c1scc(-c2cccs2)n1/N=C/c1ccc(O)c(O)c1O	1	45*	47*	64
Cc1cccc(-n2ncc3c(N4CC(C)CC(C)C4)ncnc32)c1 (stereo not given)	1	20	-37	91
CCOc1ccc(NC(=O)c2ccccc2OC)cc1	0	-34	-23	133*
CCOC(=O)C1(Cc2ccccc2Cl)CCN(C(=O)CN2CCOC2=O)CC1	0	-4	-69	108
Cc1ccc(C(=O)Nc2cccc(C(=O)O)c2)cc1S(=O)(=O)N1CCOCC1	0	23	19	81
CC(=O)NCc1c(Cl)cccc1-n1cccc1	3.3*	-2	-5	111
SMILES	PERK inh	STAT3 blocker	STAT1 inh	STAT3 act
N#CC(=C1N=c2ccccc2=N1)c1c(O)[nH]c2ccccc12	1	-15	-12	119
CCC(C)N(CC(=O)Nc1cccc(C)c1C)C(=O)CCl (stereo not given)	0	70*	38*	42
O=C(O)c1cn(-c2ccccc2)nc1-c1ccncc1	1	-4	-1	105
CCOC(=O)C(/C(C)=N/NC(=O)C1CC1c1ccccc1)C(C)C (stereo not given)	0	-10	-6	108
O=C(c1ccc(CSc2nc3ccncc3[nH]2)cc1)N1CCCCCC1	1	/	/	/
COc1ccccc1OCC(=O)OCC(=O)Nc1sccc1C(N)=O	0	7	-1	96
COc1cc(/C=N/NC(=O)c2cc(-c3c(C)nn(-c4ccccc4)c3C)n[nH]2)ccc1O	1	-150	-123	236*
CC(C)CNC(=O)COC(=O)c1n[nH]c2ccccc12	2	24	-2	82
COC(=O)c1ccc(NC(=O)CCN2CCCCC2)cc1	0	32	6	78
Cn1c(COc2ccc(Br)cc2)nnc1SC1CCc2ccccc2C1=O (stereo not given)	0	-42	3	133*
CCOC(CCc1c(C)nc(NC(C)=O)[nH]c1=O)OCC	3.1*	/	/	/
O=c1[nH]c2ccccc2nc1/C=C(\O)c1cccs1	1	-84	-51	169*
COc1ccc(-c2nn(-c3ccccc3)cc2C(=O)NC(=S)Nc2cc(Cl)ccc2Cl)cc1	1	/	/	/
Cc1ccc2nc(-c3ccccc3)cn2c1	-1	103*	84*	11
